Assay results from ChEMBL document CHEMBL1152833, “Synthesis of some novel N4-(naphtha[1,2-d]thiazol-2-yl)semicarbazides as potential anticonvulsants” (Eur J Med Chem, 2009).
Activity calls are given as the source filed them.

Tests used:
[1] = test system: Mus musculus; assay: Anticonvulsant activity against maximal electroshock-induced seizures in Swiss albino mouse at 300 mg/kg, ip after 0.5 hrs by MES test; assay type: functional, organism-based; design: dose 300 mg/kg
Summary of the method: (§1)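 Male Swiss albino mice (18–25 g) received compound i.p. at 30, 100 and 300 mg/kg. MES seizures were induced after 0.5 and 4 h, with a drop of 0.9% saline placed in the eye before the electrodes went on. Protection meant abolition of the hind-limb tonic extensor component. The tabulated value is the minimum dose protecting half or more of the mice.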

[2] = test system: Mus musculus; assay: Anticonvulsant activity against maximal electroshock-induced seizures in Swiss albino mouse at 300 mg/kg, ip after 4 hrs by MES test; assay type: functional, organism-based; design: dose 300 mg/kg; summary of the method: as §1
[3] = test system: Mus musculus; assay: Neurotoxicity in Swiss albino mouse at 300 mg/kg, ip after 0.5 hrs by rotarod test; assay type: toxicity, organism-based; design: dose 300 mg/kg, route intraperitoneal; conditions: in vivo
Summary of the method: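 Male Swiss albino mice (18-25 g) received the compound i.p. at 30, 100 or 300 mg/kg and were tested on the rotarod 0.5 and 4 h later. Mice were pre-checked, and any that fell off within 30 s were excluded. Neurotoxicity was scored as falling off the rod. The value is the minimum dose affecting half or more of the mice.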

[4] = test system: Mus musculus; assay: Neurotoxicity in ip dosed Swiss albino mouse assessed as minimum drug concentration required for falling off the rotarod by half or more of mouse after 4 hrs by rotarod test; assay type: toxicity, organism-based; conditions: in vivo
Summary of the method: (§2)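 Rotarod test in male Swiss albino mice (18–25 g) after i.p. dosing at 30, 100 and 300 mg/kg, read at 0.5 and 4 h. Mice falling within 30 s in a pre-check were excluded. Neurotoxicity was scored as the minimum dose at which half or more of the mice fell off the rod.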

[5] = test system: Mus musculus; assay: Anticonvulsant activity in ip dosed Swiss albino mouse assessed as minimum drug concentration required for inhibition of pentylenetetrazole-induced seizures in half or more of mouse after 4 hrs by scPTZ test; assay type: functional
Summary of the method: (§3)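 Male Swiss albino mice (18–25 g) were dosed i.p. at 30, 100 and 300 mg/kg, examined at 0.5 and 4 h. PTZ 85 mg/kg (CD97) was given and the animals were […]. Protection meant absence of any threshold convulsion, i.e. clonic spasm lasting at least 5 s. The value is the minimum dose active in half or more of the mice.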

[6] = test system: Mus musculus; assay: Anticonvulsant activity in ip dosed Swiss albino mouse assessed as minimum drug concentration required for inhibition of pentylenetetrazole-induced seizures in half or more of mouse after 0.5 hrs by scPTZ test; assay type: functional; summary of the method: as §3
[7] = test system: Mus musculus; assay: Anticonvulsant activity in ip dosed Swiss albino mouse assessed as minimum drug concentration required for inhibition of maximal electroshock-induced seizure in half or more of mouse after 0.5 hrs by MES test; assay type: functional; summary of the method: as §1
[8] = test system: Mus musculus; assay: Neurotoxicity in ip dosed Swiss albino mouse assessed as minimum drug concentration required for falling off the rotarod by half or more of mouse after 0.5 hrs by rotarod test; assay type: toxicity, organism-based; conditions: in vivo; summary of the method: as §2
[9] = test system: Mus musculus; assay: Antioxidant activity against PTZ-induced decrease in superoxide dismutase activity in Swiss albino mouse brain assessed as enzyme units per mg of protein causing 50% inhibition in NBT reduction rate at 100 mg/kg, ip administered 30 mins before PTZ challenge measured after 4 hrs; assay type: functional; conditions: route intraperitoneal
Summary of the method: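 Same mouse dosing: 100 mg/kg i.p. 30 min before PTZ 85 mg/kg, brains taken at 4 h. Total SOD was measured in the ethanol phase of an ethanol/chloroform (5:3) extract, as inhibition of NBT reduction by xanthine–xanthine oxidase. One unit gives 50% inhibition; activity is expressed per mg protein (Lowry). n=6, mean ± SEM.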

[10] = test system: Mus musculus; assay: Antioxidant activity against PTZ-induced lipid peroxidation in Swiss albino mouse brain assessed as malondialdehyde content per mg of protein at 100 mg/kg, ip preincubated for 30 mins before PTZ challenge measured after 4 hrs by TBARS assay; assay type: functional; conditions: route intraperitoneal
Summary of the method: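 Mice were dosed 100 mg/kg i.p. 30 min before PTZ 85 mg/kg, and brains were homogenized after 4 h. For TBARS, homogenate supernatant was heated with SDS, acetic acid and 0.8% thiobarbituric acid at 95 °C for 1 h. The product was extracted into n-butanol/pyridine and read at 532 nm. Results are pmol MDA/mg protein, n=6, mean ± SEM.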

[11] = test system: Rattus norvegicus; assay: Neurotoxicity in Wistar albino rat at 50 mg/kg, po by rotarod test; assay type: toxicity, organism-based; design: dose 50 mg/kg, route oral; conditions: in vivo
[12] = test system: Rattus norvegicus; assay: Anticonvulsant activity against pentylenetetrazole-induced seizures in Wistar albino rat at 50 mg/kg, po up to 2 hrs by scPTZ test; assay type: functional, organism-based; design: dose 50 mg/kg
Summary of the method: (§4)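 Male Wistar rats (100–125 g) were given compound orally at 50 mg/kg. They were challenged with scPTZ at 70 mg/kg at 0.25, 0.5, 1.0 and 2.0 h, and seizures were watched for. Protection meant absence of clonic spasm lasting at least 5 s. The score is the number of rats protected out of four.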

[13] = test system: Mus musculus; assay: Anticonvulsant activity in ip dosed Swiss albino mouse assessed as minimum drug concentration required for inhibition of maximal electroshock-induced seizure in half or more of mouse after 4 hrs by MES test; assay type: functional; summary of the method: as §1
[14] = test system: Mus musculus; assay: Neurotoxicity in Swiss albino mouse at 300 mg/kg, ip after 4 hrs by rotarod test; assay type: toxicity, organism-based; design: dose 300 mg/kg, route intraperitoneal; conditions: in vivo; summary of the method: as §2
[15] = test system: Mus musculus; assay: Anticonvulsant activity against pentylenetetrazole-induced seizures in Swiss albino mouse at 300 mg/kg, ip after 4 hrs by scPTZ test; assay type: functional, organism-based; design: dose 300 mg/kg; summary of the method: as §3
[16] = test system: Mus musculus; assay: Anticonvulsant activity against pentylenetetrazole-induced seizures in Swiss albino mouse at 300 mg/kg, ip after 0.5 hrs by scPTZ test; assay type: functional, organism-based; design: dose 300 mg/kg; summary of the method: as §3
[17] = test system: Rattus norvegicus; assay: Anticonvulsant activity against pentylenetetrazole-induced seizures in Wistar albino rat at 50 mg/kg, po after 2 hrs by scPTZ test; assay type: functional, organism-based; design: dose 50 mg/kg; summary of the method: as §4
[18] = test system: Mus musculus; assay: Toxicity to Swiss albino mouse assessed as mortality following tonic extension at 300 mg/kg, ip after 0.5 hrs; assay type: organism-based; design: dose 300 mg/kg, route intraperitoneal; conditions: in vivo
[19] = test system: Mus musculus; assay: Toxicity to Swiss albino mouse assessed as mortality following tonic extension at 300 mg/kg, ip after 4 hrs; assay type: organism-based; design: dose 300 mg/kg, route intraperitoneal; conditions: in vivo
[20] = test system: Rattus norvegicus; assay: Anticonvulsant activity against pentylenetetrazole-induced seizures in Wistar albino rat at 50 mg/kg, po after 0.25 hrs by scPTZ test; assay type: functional, organism-based; design: dose 50 mg/kg
Summary of the method: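 Male Wistar rats (100-125 g), compound given orally at 50 mg/kg, then challenged with scPTZ at 70 mg/kg. Absence of such a convulsion counted as protection. Groups of four rats were scored at 0.25, 0.5, 1 and 2 h as number protected out of four.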

| SMILES | Activity [1] | Activity [2] | Activity [4] | Activity [5] | Activity [6] | Activity [7] | Activity [8] | Activity [13] | Activity [14] | Activity [15] | also measured |
| --- | --- | --- | --- | --- | --- | --- | --- | --- | --- | --- | --- |
| O=C(N/N=C/c1ccccc1[N+](=O)[O-])Nc1nc2c(ccc3ccccc32)s1 | inactive | inactive | 100 mg/kg | 300 mg/kg | 300 mg/kg |  |  |  |  |  | Activity [3]: Non-toxic |
| O=C(N/N=C/c1ccccc1)Nc1nc2c(ccc3ccccc32)s1 |  | inactive | 300 mg/kg | 300 mg/kg | 300 mg/kg | 300 mg/kg | 100 mg/kg |  |  |  |  |
| O=C(N/N=C/c1ccc(F)cc1)Nc1nc2c(ccc3ccccc32)s1 |  |  | 300 mg/kg | 100 mg/kg | 100 mg/kg | 300 mg/kg | 300 mg/kg | 300 mg/kg |  |  | Activity [9]: 57; Activity [10]: 278 pmol; Activity [11]: Non-toxic; Activity [12]: Active |
| CCCC(CCC)C(=O)O [VALPROIC ACID] | inactive | inactive |  |  | 300 mg/kg |  |  |  | Non-toxic | inactive | Activity [9]: 65; Activity [10]: 216 pmol; Activity [3]: Non-toxic |
| O=C(N/N=C/c1ccc(Br)cc1)Nc1nc2c(ccc3ccccc32)s1 |  |  | 300 mg/kg | 100 mg/kg | 100 mg/kg | 100 mg/kg | 100 mg/kg | 100 mg/kg |  |  | Activity [9]: 60; Activity [10]: 292 pmol; Activity [11]: Non-toxic; Activity [12]: Active |
| COc1cc(/C=N/NC(=O)Nc2nc3c(ccc4ccccc43)s2)ccc1O |  |  | 100 mg/kg | 300 mg/kg | 300 mg/kg | 300 mg/kg | 300 mg/kg | 300 mg/kg |  |  |  |
| O=C(N/N=C/c1ccccc1Cl)Nc1nc2c(ccc3ccccc32)s1 | inactive |  |  | 300 mg/kg |  |  | 300 mg/kg | 300 mg/kg | Non-toxic |  | Activity [16]: inactive |
| COc1cc(/C=N/NC(=O)Nc2nc3c(ccc4ccccc43)s2)cc(OC)c1OC |  |  | 100 mg/kg | 300 mg/kg |  | 300 mg/kg | 100 mg/kg | 300 mg/kg |  |  | Activity [16]: inactive |
| O=C(N/N=C/c1ccc([N+](=O)[O-])cc1)Nc1nc2c(ccc3ccccc32)s1 |  |  | 300 mg/kg | 300 mg/kg | 100 mg/kg | 300 mg/kg | 300 mg/kg | 300 mg/kg |  |  | Activity [9]: 58; Activity [10]: 309 pmol; Activity [17]: inactive |
| COc1ccc(/C=N/NC(=O)Nc2nc3c(ccc4ccccc43)s2)cc1 | inactive | inactive |  |  |  |  |  |  | Non-toxic | inactive | Activity [3]: Non-toxic; Activity [18]: Toxic |
| O=C(N/N=C/c1ccc(O)cc1)Nc1nc2c(ccc3ccccc32)s1 | inactive | inactive |  |  |  |  |  |  | Non-toxic | inactive | Activity [3]: Non-toxic; Activity [18]: Toxic |
| O=C(N/N=C1\C(=O)Nc2ccccc21)Nc1nc2c(ccc3ccccc32)s1 | inactive |  | 300 mg/kg |  | 300 mg/kg |  | 100 mg/kg | 300 mg/kg |  | inactive |  |
| C/C(=N\NC(=O)Nc1nc2c(ccc3ccccc32)s1)c1ccccc1 | inactive | inactive |  | 300 mg/kg | 300 mg/kg |  | 100 mg/kg |  | Non-toxic |  |  |
| NC(=O)N1c2ccccc2C=Cc2ccccc21 [CARBAMAZEPINE] |  |  | 300 mg/kg | 300 mg/kg | 100 mg/kg | 30 mg/kg | 100 mg/kg | 100 mg/kg |  |  |  |
| CCC1(c2ccccc2)C(=O)NC(=O)NC1=O [PHENOBARBITAL] |  |  | 300 mg/kg | 30 mg/kg | 30 mg/kg | 100 mg/kg | 100 mg/kg | 30 mg/kg |  |  |  |
| O=C(N/N=C/c1ccc(Cl)cc1)Nc1nc2c(ccc3ccccc32)s1 |  |  | 300 mg/kg |  | 300 mg/kg | 100 mg/kg | 100 mg/kg | 100 mg/kg |  |  | Activity [19]: Toxic |
| CN(C)c1ccc(/C=N/NC(=O)Nc2nc3c(ccc4ccccc43)s2)cc1 | inactive | inactive | 300 mg/kg | 300 mg/kg | 300 mg/kg |  | 300 mg/kg |  |  |  |  |
| O=C(N/N=C/c1ccccc1O)Nc1nc2c(ccc3ccccc32)s1 |  | inactive | 100 mg/kg | 300 mg/kg | 300 mg/kg | 100 mg/kg | 100 mg/kg |  |  |  |  |
| COc1ccc(OC)c(/C=N/NC(=O)Nc2nc3c(ccc4ccccc43)s2)c1 |  | inactive |  |  |  | 300 mg/kg | 300 mg/kg |  | Non-toxic |  | Activity [19]: Toxic; Activity [16]: inactive |
| CCC1(C)CC(=O)NC1=O (stereo not drawn) [ETHOSUXIMIDE] | inactive | inactive |  |  | 300 mg/kg |  |  |  | Non-toxic | inactive | Activity [3]: Non-toxic; Activity [20]: inactive |
| O=C1NC(=O)C(c2ccccc2)(c2ccccc2)N1 [PHENYTOIN] |  |  | 100 mg/kg |  |  | 30 mg/kg | 100 mg/kg | 30 mg/kg |  | inactive | Activity [16]: inactive |
| COc1cc(/C=N/NC(=O)Nc2nc3c(ccc4ccccc43)s2)cc(OC)c1 | inactive | inactive |  |  |  |  |  |  | Non-toxic | inactive | Activity [3]: Non-toxic; Activity [18]: Toxic |
| C1CCc2nnnn2CC1 [PENTYLENETETRAZOL] |  |  |  |  |  |  |  |  |  |  | Activity [9]: 42; Activity [10]: 418 pmol |
